This is a sample that favours compounds with a hit; in the whole collection about 2% have one here.
PPC-1+TRAIL kill: PPC-1 cancer cell killing with TRAIL present. PPC-1 cells + TRAIL, ATPLite viability luminescence. cell killing (% activity), % at 4 µM or 5 µM. 220,000 tested, 0.41% active. AID 1443;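 active means cell killing above 50% in the first pass at 4 µM, then a duplicate retest at 5 µM averaging 50% or more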;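 further: plate controls were cells with TRAIL plus DMSO for no effect and medium-only wells lacking cells for full effect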
FLuc inhib CS: Photinus pyralis luciferase inhibition counter-screen | inhibition, % at 10 µM | 200,000 tested, 1.5% active | ATPLite firefly luciferase biochemical luminescence, 10 min;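 active means inhibition above about 50% when tested at 10 µM, limit read from the data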
Target sequence (P08659 whole entry, looked up): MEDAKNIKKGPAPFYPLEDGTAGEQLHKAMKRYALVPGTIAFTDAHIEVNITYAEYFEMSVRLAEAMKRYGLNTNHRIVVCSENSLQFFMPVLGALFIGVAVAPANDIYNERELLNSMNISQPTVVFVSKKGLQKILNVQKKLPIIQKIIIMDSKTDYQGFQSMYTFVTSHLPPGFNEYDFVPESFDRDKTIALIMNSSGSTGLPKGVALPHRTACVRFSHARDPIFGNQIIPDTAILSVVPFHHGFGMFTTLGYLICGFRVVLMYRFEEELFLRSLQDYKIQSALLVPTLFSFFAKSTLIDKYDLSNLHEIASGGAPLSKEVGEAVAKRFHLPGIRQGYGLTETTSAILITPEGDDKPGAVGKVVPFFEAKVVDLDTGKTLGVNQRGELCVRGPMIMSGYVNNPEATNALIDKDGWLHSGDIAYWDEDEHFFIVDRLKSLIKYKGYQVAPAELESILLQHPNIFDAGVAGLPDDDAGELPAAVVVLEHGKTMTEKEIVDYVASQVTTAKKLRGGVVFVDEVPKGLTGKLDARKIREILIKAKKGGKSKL
C8 TRAIL sens: caspase-8 TRAIL sensitization. NB7+C8 cells + TRAIL, ATPlite viability luminescence. inhibition (viability loss, TRAIL sensitization), % at 10 µM. 360,000 tested, 1% active;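 active means compounds causing at least 50% loss of cell viability in the single-dose screen, relative to plate controls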
FLuc act counter: firefly luciferase counter-screen for stimulation assays; P08659; ATPlite luciferase biochemical, luminescence, 10 min; 0 = ATP-free wells, 1 = DMSO control; activation factor at 10 µM; 200,000 tested, under 10 active;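 active means luciferase activation factor, scaled between plate controls, of at least 2 with compound at 10 µM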
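System: Luciferase/luciferin detection reagent, cell-free biochemical luciferase assay | Medium: PBS buffer for ATP | Dosing: Test compounds dosed from 2 mM stocks in 100% DMSO | Timing: 10 min at ambient temperature | Signal: Luminescence measurement of luciferase light output | Evaluation: Luciferase activation, seen as luminescence increase over controls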
HSP90 refold inh: blocks HSP90-mediated luciferase refolding in reticulocyte lysate. Rabbit reticulocyte lysate, luciferase refolding luminescence, 3 h. inhibition, % at 5.6 µM. 290,000 tested, 0.91% active. AID 1789;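 active means inhibition above the screen-wide mean plus 3 SD, computed separately per campaign, cut at about 16% in these data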;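 further: 0% = DMSO wells and 100% = 60 µM geldanamycin wells; inhibitors lower the luminescence because luciferase stays unfolded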
* = called active by the depositor; / = no result given.

SMILES	PPC-1+TRAIL kill	FLuc inhib CS	C8 TRAIL sens	FLuc act counter	HSP90 refold inh
COc1ccc(C(=O)/C(=C/c2cccs2)c2nc3ccccc3o2)cc1	31	3	7	1	17*
CCC(=O)Nc1ccc(NC(=O)c2ccccn2)cn1	19	42	21	0.6	4
O=C(Oc1cc(Cl)cc(Cl)c1)c1cnc2n(c1=O)CCS2	-5	/	-10	/	-1
CCCOc1ccc(-c2nnc(N)s2)cc1	-7	60*	38	0.4	0
OC[C@@H]1CN(Cc2ccc(Cl)cc2)C[C@H](n2cnc3c(NC4CC4)ncnc32)O1	/	/	-12	/	/
O=C(N/N=C/c1ccc2c(c1)OCO2)c1ccc2ccccc2n1	19	67*	46	0.3	-2
CC(C)COC(=O)c1ccc2c(c1O)C(=O)c1ccccc1C2=O	36	39	57*	0.6	14
CCOC(=O)COn1c(=O)c(-c2cc3ccccc3o2)[n+]([O-])c2ccccc21	29	52*	39	0.5	-2
COC(=O)c1sc(NC(=S)NC(=O)c2ccc(F)cc2)nc1C	10	9	/	0.9	0
Nc1cc2c3c(cccc3c1)C(=O)N(CCN1CCCC1)C2=O	14	/	25	/	3
CC1=C(C(=O)Nc2ccccc2C(=O)N2CCN(c3ccccc3)CC2)SCCO1	/	/	-6	/	/
CC(=O)NS(=O)(=O)c1ccc(NC(=O)c2ccc(S(=O)(=O)N3CCCC3)cc2)cc1	/	/	-3	/	/
CCCCC[C@@H](C)N1C[C@H](COCc2ccccc2)Oc2cc(N3CC[C@@H](N(C)C)C3)ccc2S1(=O)=O	/	/	77*	/	/
Cc1ccc2c(c1)C(=NC1CCCCC1)c1cc3ccccc3nc1-2	14	7	64*	0.9	-3
O=C(Cn1c2ccccc2c(=O)c2ccccc21)N/N=C/c1cc([N+](=O)[O-])ccc1N1CCCCCC1	15	-6	60*	1.1	0
CCCCCCCN(C(=O)CCl)c1cccc(C)c1	16	-5	95*	1	5
Cc1[nH]n(-c2nc(-c3cccc([N+](=O)[O-])c3)cs2)c(=O)c1C	26	61*	28	0.4	-2
O=C(Cc1nc2ccccc2[nH]c1=O)c1ccccc1	26	58*	42	0.4	-2
CC(N)c1csc(Nc2ccc(S(C)(=O)=O)cc2)n1 (stereo not drawn)	/	/	10	/	/
COc1ccccc1C(=O)Nc1nc(-c2cccs2)c(NC(C)=O)s1	49	50*	51*	0.5	-4
O=C(CCCCCN1C(=O)CCC1=O)Nc1ccc2c(c1)OCO2	11	0	-2	1	-2
COc1ccc(CC(=O)Nc2cccc(-c3nnc(-c4cccc(C)c4)o3)c2)cc1OC	26	0	3	1	1
Cn1c(=NC(=O)CCl)sc2ccccc21	12	-3	94*	1	-3
COc1cccc(/C=N/Nc2nn3cnnc3c3ccccc23)c1	37	71*	64*	0.3	-3
O=C(NCc1ccccn1)C1CCCN(S(=O)(=O)c2cc(Cl)ccc2Cl)C1 (stereo not drawn)	/	/	56*	/	/
SMILES	PPC-1+TRAIL kill	FLuc inhib CS	C8 TRAIL sens	FLuc act counter	HSP90 refold inh
Cc1ccccc1C1CC(c2cccs2)Nc2nnnn21 (stereo not drawn)	-2	-3	5	1	0
Cc1nn(-c2ccccc2)c(Cl)c1CN(C(=O)CCl)c1cccc2ccccc12	-3	-6	97*	1.1	4
COCCNC(=O)C1(C)CCCN(C(=O)c2cc(OC)c(OC)c(OC)c2)C1 (stereo not drawn)	/	/	-3	/	/
O=C(c1nc2ccc(Cl)cn2c1CNCCc1cnccn1)N1CCCCCCC1	/	/	6	/	1
CC(C)C(=O)Nc1c(-c2ccccc2)c(=O)c2ccccc2n1C	-12	/	3	/	2
CCOc1ccc(N(C(=O)C2CCCO2)C2C=CS(=O)(=O)C2)cc1 (stereo not drawn)	29	-6	-6	1.1	-3
Fc1cccc(F)c1/C=C/c1ccc2ccccc2n1	-5	82*	58*	0.2	1
C=CC(=O)N1C/C(=C/c2ccccc2)C(=O)/C(=C\c2ccccc2)C1	/	/	92*	/	/
COc1ccccc1C(=O)O/N=C(\N)c1ccccc1Cl	12	-1	8	1	-7
COc1cccc(/C=N/Nc2nc(Nc3ccccc3)nc(-n3nc(C)cc3C)n2)c1O	0	5	61*	1	8
O=C(NC(=S)Nc1nc2c(s1)CCCC2)c1ccccc1	23	63*	71*	0.4	-1
CCn1c(-c2sc(-c3ccccc3)nc2C)n[nH]c1=S	6	-5	-9	1.1	2
CC(=NC1CCCCC1)c1ccc(O)cc1O	/	/	0	/	/
CC1CCN(CCC(=O)N/N=C/c2ccc([N+](=O)[O-])cc2)CC1	14	-8	1	1.1	-1
